Results taken from ChEMBL document CHEMBL1122833, “Potential antitumor agents. 44. Synthesis and antitumor activity of new classes of diacridines: importance of linker chain rigidity for DNA binding kinetics and biological activity” (J Med Chem, 1985).
pIC50: −log10 of the molar value.

Tests used:
[1] = Lipophilicity (Rm); assay type: physicochemical; settings: chromatographic, drug cations at pH 1-2
L1210 = experiment: In vitro inhibitory dose that reduces L1210 cell line by 50% when added for a period of 70h; assay type: functional; settings: Mus musculus, L1210, 70 h; read-out: ID50 (the source's name)
In short: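 L1210 cultures were exposed to drug for 70 h, and cells were then counted. IC50 is the drug concentration (nM) that reduces cell numbers to 50% of untreated controls.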

P388 [2] = experiment: (§1) The % increase in lifespan of treated animals over that of control group of animals injected with tumor alone; assay type: functional, Mus musculus
P388 [3] = experiment: (§2) Highest nontoxic optimal dose administered intraperitoneally after inoculation of P388 leukemia cells; assay type: functional, Mus musculus
In short: (§3)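 Mice were inoculated with 10^6 P388 leukemia cells. Drug was given intraperitoneally in 30% v/v EtOH/water on days 1, 5 and 9 after inoculation. OD is the highest nontoxic dose in mg/kg per day.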

[4] = Chromatographic measure of drug lipophilicity determined for drug cations was evaluated; assay type: physicochemical
P388 [5] = experiment: as §2; assay type: functional, Mus musculus; in short: as §3; remark: listed apart in the source
P388 [6] = experiment: as §1; assay type: functional, Mus musculus; remark: listed apart in the source

For O=C(CCNc1c2ccccc2nc2ccccc12)NCCNc1c2ccccc2nc2ccccc12, the Rm [1] was -0.43, the pIC50 (L1210) was less than 5.46 and the ILS (P388 [2]) was less than 20%. The OD (P388 [3]) was 50 mg/kg.
Compound c1ccc2c(NCCCCCCCNc3c4ccccc4nc4ccccc34)c3ccccc3nc2c1 has a Rm [1] of 0.21, a pIC50 (L1210) of 7.30 and an ILS (P388 [2]) of less than 20%. It also gave an OD (P388 [3]) of 8.9 mg/kg.
Work on c1ccc2c(NCCNCCNCCNc3c4ccccc4nc4ccccc34)c3ccccc3nc2c1 yielded a Rm [1] of -0.9, a pIC50 (L1210) of 5.54 and an ILS (P388 [2]) of less than 20%. For the same compound, the OD (P388 [3]) was 10 mg/kg.
For c1ccc2c(NCCCCCCCCNc3c4ccccc4nc4ccccc34)c3ccccc3nc2c1, the Rm [1] was 0.28, the pIC50 (L1210) was 6.77 and the ILS (P388 [2]) was less than 20%. For the same compound, the OD (P388 [3]) was 8.9 mg/kg.
Cn1nc(C(=O)NCCCNc2c3ccccc3nc3ccccc23)cc1C(=O)NCCCNc1c2ccccc2nc2ccccc12 gave a Rm [1] of 0, a pIC50 (L1210) of 7.26 and an ILS (P388 [2]) of 65%. The OD (P388 [3]) was 20 mg/kg.
For Nc1c2ccccc2nc2ccccc12 [AMINACRINE], the Rm [1] was -0.08, the pIC50 (L1210) was 5.72 and the ILS (P388 [2]) was less than 20%. The OD (P388 [3]) was 20 mg/kg.
Work on Cn1nc(C(=O)NCCNc2c3ccccc3nc3ccccc23)cc1C(=O)NCCNc1c2ccccc2nc2ccccc12 yielded a Rm [1] of -0.3, a pIC50 (L1210) of 7.89 and an ILS (P388 [2]) of 46%. For the same compound, the OD (P388 [3]) was 20 mg/kg.
c1ccc2c(NCCCCNCCCNc3c4ccccc4nc4ccccc34)c3ccccc3nc2c1 gave a Rm [1] of -0.39, a pIC50 (L1210) of 7.54 and an ILS (P388 [2]) of less than 20%. It also gave an OD (P388 [3]) of 10 mg/kg.
For c1ccc2c(NCCCCCCCCCCNc3c4ccccc4nc4ccccc34)c3ccccc3nc2c1, the Rm [1] was 0.45, the pIC50 (L1210) was 6.55 and the ILS (P388 [2]) was less than 20%. For the same compound, the OD (P388 [3]) was 5.9 mg/kg.
Compound O=C(CNc1c2ccccc2nc2ccccc12)NCCCNc1c2ccccc2nc2ccccc12 has a Rm [1] of -0.24, a pIC50 (L1210) of less than 5.46 and an ILS (P388 [2]) of less than 20%. The OD (P388 [3]) was 50 mg/kg.
Work on O=C(CNc1c2ccccc2nc2ccccc12)NCCNc1c2ccccc2nc2ccccc12 yielded a Rm [1] of -0.41, a pIC50 (L1210) of less than 5.40 and an ILS (P388 [2]) of less than 20%. For the same compound, the OD (P388 [3]) was 50 mg/kg.
With c1ccc2c(NCCN3CCN(CCNc4c5ccccc5nc5ccccc45)CC3)c3ccccc3nc2c1 the Rm [1] was -0.77, the pIC50 (L1210) was 7.11 and the ILS (P388 [2]) was less than 20%. It also gave an OD (P388 [3]) of 3 mg/kg.
Work on c1ccc2c(NCCCCCNc3c4ccccc4nc4ccccc34)c3ccccc3nc2c1 yielded a Rm [1] of 0.02, a pIC50 (L1210) of 5.43 and an ILS (P388 [2]) of less than 20%. For the same compound, the OD (P388 [3]) was 20 mg/kg.
c1ccc2c(NCCCN3CCN(CCCNc4c5ccccc5nc5ccccc45)CC3)c3ccccc3nc2c1 showed a Rm [1] of -0.72, a Rm [4] of -0.72 and an OD (P388 [5]) of 3 mg/kg. The ILS (P388 [2]) was less than 20%, the OD (P388 [3]) was 3 mg/kg and the ILS (P388 [6]) was less than 20%.
For CN(CCCNc1c2ccccc2nc2ccccc12)CCCNc1c2ccccc2nc2ccccc12, the Rm [1] was -0.65, the pIC50 (L1210) was 6.11 and the ILS (P388 [2]) was less than 20%. For the same compound, the OD (P388 [3]) was 10 mg/kg.
With O=C(CCCNc1c2ccccc2nc2ccccc12)NCCNc1c2ccccc2nc2ccccc12 the Rm [1] was -0.19, the pIC50 (L1210) was less than 5.46 and the ILS (P388 [2]) was less than 20%. It also gave an OD (P388 [3]) of 50 mg/kg.
Work on O=C(CCCNc1c2ccccc2nc2ccccc12)NCCCNc1c2ccccc2nc2ccccc12 yielded a Rm [1] of -0.12, a pIC50 (L1210) of less than 5.46 and an ILS (P388 [2]) of less than 20%. The OD (P388 [3]) was 50 mg/kg.
Compound Cn1nc(C(=O)NCCCCNc2c3ccccc3nc3ccccc23)cc1C(=O)NCCCCNc1c2ccccc2nc2ccccc12 has a Rm [1] of 0.11, a pIC50 (L1210) of 7.62 and an ILS (P388 [2]) of 26%. For the same compound, the OD (P388 [3]) was 8.9 mg/kg.
Work on c1ccc2c(NCCCNCCNCCCNc3c4ccccc4nc4ccccc34)c3ccccc3nc2c1 yielded a Rm [1] of -0.86, a pIC50 (L1210) of 6.25 and an ILS (P388 [2]) of less than 20%. It also gave an OD (P388 [3]) of 10 mg/kg.
O=C(CCNc1c2ccccc2nc2ccccc12)NCCCNc1c2ccccc2nc2ccccc12 gave a Rm [1] of -0.28, a pIC50 (L1210) of less than 5.46 and an ILS (P388 [2]) of less than 20%. It also gave an OD (P388 [3]) of 15 mg/kg.
c1ccc2c(NCCCCCCCCCNc3c4ccccc4nc4ccccc34)c3ccccc3nc2c1 gave a Rm [1] of 0.4, a pIC50 (L1210) of 6.80 and an ILS (P388 [2]) of less than 20%. It also gave an OD (P388 [3]) of 5.9 mg/kg.
In the case of c1ccc2c(NCCCCNc3c4ccccc4nc4ccccc34)c3ccccc3nc2c1, the Rm [1] was -0.21, the pIC50 (L1210) was 4.97 and the ILS (P388 [2]) was less than 20%. For the same compound, the OD (P388 [3]) was 30 mg/kg.
c1ccc2c(NCCCNCCCNc3c4ccccc4nc4ccccc34)c3ccccc3nc2c1 showed a Rm [1] of -0.53, a pIC50 (L1210) of 6.32 and an ILS (P388 [2]) of less than 20%. It also gave an OD (P388 [3]) of 5 mg/kg.
c1ccc2c(NCCCCCCNc3c4ccccc4nc4ccccc34)c3ccccc3nc2c1 gave a Rm [1] of 0.15, a pIC50 (L1210) of 6.96 and an ILS (P388 [2]) of less than 20%. It also gave an OD (P388 [3]) of 13.3 mg/kg.
